Measurements from ChEMBL document CHEMBL3808334, “Synthesis and in vitro evaluation of novel triazine analogues as anticancer agents and their interaction studies with bovine serum albumin” (Eur J Med Chem, 2016).

Columns and labels:
Type in all cases: functional
[1] = system: MDA-MB-435; assay: Growth inhibition of human MDA-MB-435 cells incubated for 48 hrs by sulforhodamine B assay; details: MDA-MB-435, 48 h
Summary of the method: (§1)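 Cells were plated at 5,000–40,000 per well according to doubling time and preincubated 24 h at 37 °C in 5% CO2; time-zero plates were then TCA-fixed. Five concentrations (10-fold or ½-log dilutions, DMSO stock) were incubated 48 h. Cells were TCA-fixed, stained with 0.4% SRB and read at 515 nm. GI50 was taken where [(Ti−Tz)/(C−Tz)]×100 = 50.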

[2] = Growth inhibition of human Caki1 cells assessed as cell growth at 10^-8 M incubated for 48 hrs by sulforhodamine B assay; details: CAKI-1, 48 h, read-out: Activity
Summary of the method: (§2)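 Cells seeded at 5,000–40,000/well according to doubling time and preincubated 24 h at 37 °C, 5% CO2. Time-zero plates were TCA-fixed. DMSO concentrate was diluted in medium with 50 µg/ml gentamicin to give five concentrations (10-fold or ½ log steps), then exposed 48 h. Cells were TCA-fixed, stained with 0.4% SRB and read at 515 nm. Percent growth was taken against time-zero and control; GI50, TGI and LC50 derived.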

[3] = Growth inhibition of human SNB75 cells assessed as cell growth at 10 uM incubated for 48 hrs by sulforhodamine B assay; details: SNB-75, 48 h, read-out: Activity
[4] = system: MDA-MB-468; assay: Growth inhibition of human MDA-MB-468 cells assessed as cell growth at 10^-7 M incubated for 48 hrs by sulforhodamine B assay; details: MDA-MB-468, 48 h, read-out: Activity
[5] = system: A498; assay: Growth inhibition of human A498 cells incubated for 48 hrs by sulforhodamine B assay; details: A498, 48 h
Summary of the method: (§3)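 Five-dose assay: five concentrations from 10-fold or ½-log serial dilutions. Cells are plated at 5,000–40,000 per well according to doubling time, grown 24 h, then exposed 48 h at 37 °C, 5% CO₂. Fixed with cold 50% TCA (final addition) for 60 min at 4 °C and stained with 0.4% SRB in 1% acetic acid. Bound dye is solubilized in 10 mM Tris base and read at 515 nm. GI₅₀ is where [(Ti−Tz)/(C−Tz)]×100 = 50, with a time-zero plate as Tz.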

[6] = system: KM12; assay: Growth inhibition of human KM12 cells assessed as cell growth at 10^-7 M incubated for 48 hrs by sulforhodamine B assay; details: KM12, 48 h, read-out: Activity
[7] = system: EKVX; assay: Growth inhibition of human EKVX cells assessed as cell growth at 10^-7 M incubated for 48 hrs by sulforhodamine B assay; details: read-out: Activity; summary of the method: as §2
[8] = system: SK-MEL-28; assay: Growth inhibition of human SK-MEL-28 cells assessed as cell growth at 10^-8 M incubated for 48 hrs by sulforhodamine B assay; details: SK-MEL-28, 48 h, read-out: Activity
[9] = Growth inhibition of human SKOV3 cells assessed as cell growth at 10^-8 M incubated for 48 hrs by sulforhodamine B assay; details: SK-OV-3, 48 h, read-out: Activity
[10] = system: SR; assay: Growth inhibition of human SR cells assessed as cell growth at 10 uM incubated for 48 hrs by sulforhodamine B assay; details: read-out: Activity
[11] = system: NCI-H23; assay: Growth inhibition of human NCI-H23 cells incubated for 48 hrs by sulforhodamine B assay; details: NCI-H23, 48 h; summary of the method: as §1
[12] = Growth inhibition of human OVCAR5 cells assessed as cell growth at 10^-5 M incubated for 48 hrs by sulforhodamine B assay; details: OVCAR-5, 48 h, read-out: Activity
[13] = system: ACHN; assay: Growth inhibition of human ACHN cells assessed as cell growth at 10^-5 M incubated for 48 hrs by sulforhodamine B assay; details: read-out: Activity; summary of the method: as §3
[14] = Growth inhibition of human SKOV3 cells assessed as cell growth at 10^-6 M incubated for 48 hrs by sulforhodamine B assay; details: SK-OV-3, 48 h, read-out: Activity
[15] = Growth inhibition of human OVCAR4 cells incubated for 48 hrs by sulforhodamine B assay; details: OVCAR-4, 48 h; summary of the method: as §1
[16] = Growth inhibition of human PC3 cells assessed as cell growth at 10 uM incubated for 48 hrs by sulforhodamine B assay; details: PC-3, 48 h, read-out: Activity
[17] = system: SR; assay: Growth inhibition of human SR cells assessed as cell growth at 10^-5 M incubated for 48 hrs by sulforhodamine B assay; details: read-out: Activity
[18] = Growth inhibition of human TK10 cells assessed as cell growth at 10^-4 M incubated for 48 hrs by sulforhodamine B assay; details: TK-10, 48 h, read-out: Activity
[19] = system: Malme-3M; assay: Growth inhibition of human MALME-3M cells assessed as cell growth at 10^-8 M incubated for 48 hrs by sulforhodamine B assay; details: read-out: Activity
[20] = system: NCI/ADR-RES; assay: Growth inhibition of human NCI/ADR-RES cells assessed as cell growth at 10^-5 M incubated for 48 hrs by sulforhodamine B assay; details: read-out: Activity
[21] = system: NCI-H23; assay: Growth inhibition of human NCI-H23 cells assessed as cell growth at 10^-5 M incubated for 48 hrs by sulforhodamine B assay; details: NCI-H23, 48 h, read-out: Activity
[22] = system: SK-MEL-2; assay: Growth inhibition of human SK-MEL-2 cells assessed as cell growth at 10 uM incubated for 48 hrs by sulforhodamine B assay; details: SK-MEL-2, 48 h, read-out: Activity
[23] = system: SK-MEL-28; assay: Growth inhibition of human SK-MEL-28 cells incubated for 48 hrs by sulforhodamine B assay; details: SK-MEL-28, 48 h; summary of the method: as §1
[24] = system: M14; assay: Growth inhibition of human M14 cells incubated for 48 hrs by sulforhodamine B assay; details: M14, 48 h; summary of the method: as §1
[25] = system: EKVX; assay: Growth inhibition of human EKVX cells assessed as cell growth at 10 uM incubated for 48 hrs by sulforhodamine B assay; details: read-out: Activity
Summary of the method: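 Primary screen at one dose (10 µM) across 60 human cancer cell lines. Readout was growth percent relative to untreated control and time-zero.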

[26] = Growth inhibition of human SF539 cells assessed as cell growth at 10^-8 M incubated for 48 hrs by sulforhodamine B assay; details: SF-539, 48 h, read-out: Activity

## Clc1ccc(-c2nc(Nc3ccc(-c4nc5ccccc5[nH]4)cc3)nc(N3CCOCC3)n2)cc1
[1]; read-out: GI50
  GI50: 596 nM
[1]; read-out: TGI
  TGI: 1860 nM
[1]; read-out: pGI50 (converted)
  GI50: 603 nM
[1]; read-out: pTGI (converted)
  TGI: 1860 nM
[2]
  growth at 0.01 µM: 89%
[3]
  growth at 10 µM: -92.6%
[4]
  growth at 0.1 µM: 112%
[5]; read-out: GI50
  GI50: 1690 nM
[5]; read-out: TGI
  TGI: 3290 nM
[5]; read-out: pGI50 (converted)
  GI50: 1700 nM
[5]; read-out: pTGI (converted)
  TGI: 3310 nM
[6]
  growth at 0.1 µM: 97%
[7]
  growth at 0.1 µM: 87%
[8]
  growth at 0.01 µM: 105%
[9]
  growth at 0.01 µM: 101%
[10]
  growth at 10 µM: -83.3%
[11]; read-out: GI50
  GI50: 1700 nM
[11]; read-out: TGI
  TGI: 3660 nM
[11]; read-out: pGI50 (converted)
  GI50: 1700 nM
[11]; read-out: pTGI (converted)
  TGI: 3630 nM
[12]
  growth at 10 µM: -79%
[13]
  growth at 10 µM: -87%
[14]
  growth at 1 µM: 102%
[15]; read-out: GI50
  GI50: 1040 nM
[15]; read-out: LC50 (the source's name)
  CC50: 5530 nM
[15]; read-out: TGI
  TGI: 2400 nM
[15]; read-out: pGI50 (converted)
  GI50: 1050 nM
[15]; read-out: pLC50 (the source's name) (converted)
  CC50: 5500 nM
[15]; read-out: pTGI (converted)
  TGI: 2400 nM
[16]
  growth at 10 µM: -93.5%
[17]
  growth at 10 µM: -21%
[18]
  growth at 100 µM: -67%
[19]
  growth at 0.01 µM: 96%
[20]
  growth at 10 µM: -72%
[21]
  growth at 10 µM: -66%
[22]
  growth at 10 µM: -71.3%
[23]; read-out: GI50
  GI50: 1600 nM
[23]; read-out: TGI
  TGI: 3220 nM
[23]; read-out: pGI50 (converted)
  GI50: 1580 nM
[23]; read-out: pTGI (converted)
  TGI: 3240 nM
[24]; read-out: GI50
  GI50: 370 nM
[24]; read-out: TGI
  TGI: 1480 nM
[24]; read-out: pGI50 (converted)
  GI50: 372 nM
[24]; read-out: pTGI (converted)
  TGI: 1480 nM
[25]
  growth at 10 µM: -91.3%
[26]
  growth at 0.01 µM: 98%
